Reference: ChEMBL document CHEMBL4138314, “Synthesis and Evaluation of N-Phenyl-3-sulfamoyl-benzamide Derivatives as Capsid Assembly Modulators Inhibiting Hepatitis B Virus (HBV)” (J Med Chem, 2018)
Converted amounts (≈) assume the structure as drawn. The source made the active and inactive calls. The calls are words filed in the database; no cut-off is given here.

Columns and labels:
[1] = AUC (0 to infinity) in humanized mouse at 200 mg/kg, sc measured on day 1 post dose by LC-MS/MS analysis; assay type: ADME, organism-based; design: dose 200 mg/kg, route subcutaneous, time infinity; details: in vivo
[2] = Tmax in C57BL/6 mouse at 10 mg/kg, po by LC-MS/MS analysis; assay type: ADME, organism-based; details: in vivo
Procedure, shortened: (§1)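 Single-dose PK in C57BL/6 mice given compound intravenously and orally, with oral doses of 10 and 50 mg/kg. Plasma clearance, volume of distribution and oral bioavailability were derived from the plasma profiles.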

[3] = Volume of distribution at steady state in C57BL/6 mouse at 2.5 mg/kg, iv by LC-MS/MS analysis; assay type: ADME, organism-based; details: in vivo, read-out: Vdss
[4] = Tmax in C57BL/6 mouse at 50 mg/kg, po by LC-MS/MS analysis; assay type: ADME, organism-based; details: in vivo; procedure, shortened: as §1
HBV genotype D [5] = assay: Antiviral activity against HBV genotype D infected in chimeric mouse with humanized liver assessed as log reduction in viral DNA level in serum at 200 mg/kg, sc qd for 28 days by RT-PCR method; assay type: functional, hepatitis B virus genotype D
Procedure, shortened: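 HBV genotype D-infected chimeric mice with humanized liver (human hepatocyte replacement index ≥70%, judged by serum human albumin). Dosing was once daily for 28 days: test article 200 mg/kg s.c., entecavir 0.03 mg/kg oral as positive control, and oral saline as negative control. The read-out was serum HBV DNA (copies/mL), given as mean log change from baseline at day 29.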

[6] = Drug uptake in humanized mouse liver at 50 mg/kg, sc after 24 hrs by LC-MS/MS analysis; assay type: ADME, organism-based; details: read-out: Drug uptake
Procedure, shortened: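 Uninfected humanized mice given 50 or 200 mg/kg subcutaneously once daily as a methocel suspension for 8 days; liver concentration measured 24 h after dosing.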

[7] = Oral bioavailability in C57BL/6 mouse at 50 mg/kg by LC-MS/MS analysis; assay type: ADME, organism-based; details: in vivo; procedure, shortened: as §1
[8] = AUC (0 to 24 hrs) in humanized mouse at 200 mg/kg, sc measured on day 1 post dose by LC-MS/MS analysis; assay type: ADME, organism-based; design: dose 200 mg/kg, time < 24 hr, route subcutaneous; details: in vivo
HBV genotype D [9] = assay: Antiviral activity against HBV genotype D infected in human HepG2.2.15 cells assessed as inhibition of viral DNA level treated twice for 3 days measured after 6 days by real time PCR; assay type: functional, organism-based; details: Hepatitis B virus
Cytochrome P450 2C8 = target: T1, Cytochrome P450 2C8 (Homo sapiens, UniProt P10632); assay: Inhibition of CYP2C8 (unknown origin); assay type: ADME
T1 sequence (P10632 whole entry): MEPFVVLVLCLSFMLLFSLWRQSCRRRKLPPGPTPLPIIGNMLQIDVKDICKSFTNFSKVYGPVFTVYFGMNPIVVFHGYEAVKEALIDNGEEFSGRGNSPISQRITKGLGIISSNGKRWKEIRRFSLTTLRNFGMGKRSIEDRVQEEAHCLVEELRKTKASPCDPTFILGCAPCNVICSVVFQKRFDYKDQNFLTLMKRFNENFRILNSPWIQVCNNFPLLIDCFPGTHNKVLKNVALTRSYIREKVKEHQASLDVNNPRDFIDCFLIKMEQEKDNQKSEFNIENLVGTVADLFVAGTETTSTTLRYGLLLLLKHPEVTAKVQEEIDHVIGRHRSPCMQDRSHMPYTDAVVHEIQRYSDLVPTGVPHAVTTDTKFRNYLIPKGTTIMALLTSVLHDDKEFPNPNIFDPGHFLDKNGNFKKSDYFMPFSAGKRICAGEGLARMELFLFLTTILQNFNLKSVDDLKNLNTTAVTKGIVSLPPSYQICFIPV

[10] = Half life in humanized mouse at 200 mg/kg, sc measured on day 1 post dose by LC-MS/MS analysis; assay type: ADME, organism-based; details: in vivo
[11] = Cmax in humanized mouse at 200 mg/kg, sc for 8 days measured on day 8 post last dose by LC-MS/MS analysis; assay type: ADME, organism-based; design: dose 200 mg/kg, route subcutaneous; details: in vivo
Salmonella typhimurium = assay: Genotoxicity in Salmonella typhimurium by Ames test; assay type: toxicity, organism-based; details: salmonella enterica subsp. enterica serovar typhimurium
[12] = Drug metabolism in mouse liver microsomes at 1 uM after 15 mins by LC-MS/MS analysis; assay type: ADME, microsome; details: read-out: Drug metabolism
Procedure, shortened: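 Compound incubated 15 min with human or mouse liver microsomes; stability expressed as percent turnover (metabolised) at 15 min.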

HBV genotype D [13] = assay: Antiviral activity against HBV genotype D infected in chimeric mouse with humanized liver assessed as reduction in HBsAg level at 200 mg/kg, sc qd for 28 days; assay type: functional, organism-based; details: hepatitis B virus genotype D
Procedure, shortened: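 HBV genotype D-infected humanized-liver chimeric mice (≥70% human hepatocyte replacement) were dosed once daily for 28 days at 200 mg/kg s.c., with oral saline and oral entecavir 0.03 mg/kg as controls. Serum HBeAg and HBsAg were followed over the study.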

MDR1 (P-gp) = assay: Apparent permeability in pig LLC-PK1 cells expressing human MDR1 from apical to basolateral side in absence of P-gp inhibitor GF-120918; assay type: ADME, cell-based, Sus scrofa
Procedure, shortened: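 LLC-PK1-MDR1 monolayers; apical-to-basolateral apparent permeability measured without the P-gp inhibitor GF-120,918, run in parallel with an inhibitor-containing arm to form a +GF/−GF ratio.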

[14] = Oral bioavailability in C57BL/6 mouse at 10 mg/kg by LC-MS/MS analysis; assay type: ADME, organism-based; details: in vivo; procedure, shortened: as §1
[15] = Cmax in humanized mouse at 200 mg/kg, sc measured on day 1 post dose by LC-MS/MS analysis; assay type: ADME, organism-based; design: dose 200 mg/kg, route subcutaneous; details: in vivo
[16] = Bioavailability in C57BL/6 mouse at 50 mg/kg, sc by LC-MS/MS analysis; assay type: ADME, organism-based; details: in vivo
[17] = AUC (0 to 8 hrs) in humanized mouse at 50 mg/kg, sc measured on day 1 post dose by LC-MS/MS analysis; assay type: ADME, organism-based; design: dose 50 mg/kg, time < 8 hr, route subcutaneous; details: in vivo
[18] = target: 5-hydroxytryptamine receptor 2B (Homo sapiens, UniProt P41595); assay: Antagonist activity at 5-HT2B (unknown origin) at 10 uM; assay type: functional
5-hydroxytryptamine receptor 2B, sequence (P41595 whole entry): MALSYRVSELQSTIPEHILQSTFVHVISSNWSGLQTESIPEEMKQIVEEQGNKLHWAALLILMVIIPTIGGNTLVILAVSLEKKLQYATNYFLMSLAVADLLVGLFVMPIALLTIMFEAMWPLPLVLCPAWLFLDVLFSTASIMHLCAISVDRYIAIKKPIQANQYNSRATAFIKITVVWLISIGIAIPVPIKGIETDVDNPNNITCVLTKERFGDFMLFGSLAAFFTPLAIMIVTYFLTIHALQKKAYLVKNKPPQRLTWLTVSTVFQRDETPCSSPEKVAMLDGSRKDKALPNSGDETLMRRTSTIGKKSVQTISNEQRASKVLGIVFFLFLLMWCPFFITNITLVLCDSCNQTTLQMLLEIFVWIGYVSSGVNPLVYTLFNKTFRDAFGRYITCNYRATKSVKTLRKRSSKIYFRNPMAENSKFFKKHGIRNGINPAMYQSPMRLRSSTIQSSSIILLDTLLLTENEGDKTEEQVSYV
Procedure, shortened: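 Receptor/ion channel/transporter panel of 80 targets screened at 10 µM, giving percent effect at 5-HT2B; follow-up 5-HT2B functional testing in agonist and antagonist modes, with antagonist IC50 determined.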

[19] = Kinetic solubility of the compound at pH 7.4 after 4 hrs by UPLC-UV analysis; assay type: physicochemical; details: buffer, read-out: Kinetic_solubility
HBV genotype D [20] = assay: Antiviral activity against HBV genotype D infected in primary human hepatocytes assessed as inhibition of viral DNA level by qPCR analysis; assay type: functional, organism-based; details: Hepatitis B virus
Procedure, shortened: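 Primary human hepatocytes isolated from naive chimeric mice with humanized liver and infected with HBV genotype D; HBV DNA in culture supernatant quantified by qPCR to derive EC50.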

[21] = Tmax in humanized mouse at 50 mg/kg, sc for 8 days measured on day 8 post last dose by LC-MS/MS analysis; assay type: ADME, organism-based; details: in vivo
[22] = Tmax in humanized mouse at 50 mg/kg, sc measured on day 1 post dose by LC-MS/MS analysis; assay type: ADME, organism-based; details: in vivo
[23] = Half life in C57BL/6 mouse at 10 mg/kg, po by LC-MS/MS analysis; assay type: ADME, organism-based; details: in vivo
Procedure, shortened: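 Single-dose PK in C57BL/6 mice after intravenous or oral dosing, with oral doses of 10 and 50 mg/kg; plasma clearance and volume of distribution taken from the i.v. arm.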

[24] = AUC (0 to infinity) in humanized mouse at 200 mg/kg, sc for 8 days measured on day 8 post last dose by LC-MS/MS analysis; assay type: ADME, organism-based; design: dose 200 mg/kg, route subcutaneous, time infinity; details: in vivo

Q: With `Cc1cc(NC(=O)c2cccc(S(=O)(=O)N[C@H]3CCOC3)c2)ccc1F` as the compound, how does the AUC(0-inf) [1] read?
A: Its AUC(0-inf) is 12700 ng·h/mL.

Q: What about the Tmax [2] of the same compound?
A: Its Tmax is 30 min.

Q: And the Vd [3]?
A: The Vd was 1.3 L/kg.

Q: What about the Tmax [4] of the same compound?
A: The Tmax was 42 min.

Q: And the “log(activity)” value (HBV genotype D [5])?
A: The value was 2.77.

Q: And the concentration at 24 h [6]?
A: The concentration at 24 h was 570 ng/g.

Q: And the bioavailability [7]?
A: Its bioavailability is 66%.

Q: What about the AUC(0-t) at 24 h [8] of the same compound?
A: The AUC(0-t) at 24 h was 12000 ng·h/mL.

Q: And the EC50 (HBV genotype D [9])?
A: The EC50 was 120 nM.

Q: And the IC50 (Cytochrome P450 2C8)?
A: The IC50 was over 10000 nM.

Q: And the half-life [10]?
A: Its half-life is 336 min.

Q: What about the Cmax [11] of the same compound?
A: The Cmax was 7700 ng/mL.

Q: What about the Activity (Salmonella typhimurium) of the same compound?
A: Its Activity is “Non-Toxic”.

Q: What about the metabolised at 0.25 h, 1 µM [12] of the same compound?
A: Its metabolised at 0.25 h, 1 µM is 51%.

Q: And the Activity (HBV genotype D [13])?
A: Its Activity is “inactive”.

Q: What about the Papp A→B (MDR1 (P-gp)) of the same compound?
A: Its Papp A→B is 7.3 ×10⁻⁶ cm/s.

Q: What about the bioavailability [14] of the same compound?
A: The bioavailability was 40%.

Q: What about the Cmax [15] of the same compound?
A: Its Cmax is 2110 ng/mL.

Q: And the bioavailability [16]?
A: The bioavailability was 68%.

Q: What about the AUC(0-t) at 8 h [17] of the same compound?
A: Its AUC(0-t) at 8 h is 4750 ng·h/mL.

Q: And the inhibition [18]?
A: Its inhibition is 71%.

Q: What about the solubility kinetic at 4 h [19] of the same compound?
A: Its solubility kinetic at 4 h is 82 µM (≈ 31 µg/mL).

Q: What about the EC50 (HBV genotype D [20]) of the same compound?
A: Its EC50 is 200 nM.

Q: And the Tmax [21]?
A: The Tmax was 48 min.

Q: What about the Tmax [22] of the same compound?
A: The Tmax was 60 min.

Q: And the half-life [23]?
A: The half-life was 66 min.

Q: And the AUC(0-inf) [24]?
A: Its AUC(0-inf) is 119000 ng·h/mL.
